Laboratory results from ChEMBL document CHEMBL4033790, “Design and Synthesis of Novel Deuterated Ligands Functionally Selective for the γ-Aminobutyric Acid Type A Receptor (GABAAR) α6 Subtype with Improved Metabolic Stability and Enhanced Bioavailability” (J Med Chem, 2018).

What was measured:
[1] = system: Liver; assay: Half life in mouse liver microsomes at 10 uM by LC-MS/MS analysis; type: ADME, microsome
Method in brief: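 Compound at 10 μM final was preincubated 5 min at 37 °C with NADPH regenerating system in phosphate buffer, pH 7.4. Human or mouse liver microsomes (0.5 mg/mL protein) were added to start the reaction. Samples were taken at 0 (no microsomes) and 10–60 min and measured by LC-MS/MS against an internal standard. Half-life = 0.693/k, with k the slope of ln peak-area ratio versus time. Three experiments, each in duplicate.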

[2] = system: Rattus norvegicus; assay: Toxicity in Wistar rat assessed as average swim speed at 10 mg/kg, ip administered for 45 mins by cued water-maze apparatus method (reference value: 0.21 +/- 0.01 meter/s); type: organism-based; details: in vivo, 0.75 h
[3] = AUC (0 to 12 hrs) in Wistar rat plasma at 10 mg/kg, ip administered as single dose by HPLC-MS/MS analysis; type: ADME, organism-based; design: time < 12 hr, dose 10 mg/kg, route intraperitoneal
[4] = Cmax in Wistar rat brain at 10 mg/kg, ip administered as single dose measured at 5 to 720 mins post dose by HPLC-MS/MS analysis; type: ADME, organism-based; design: dose 10 mg/kg, route intraperitoneal
Method in brief: (§1)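 Male Wistar rats (250-350 g) given a single 10 mg/kg i.p. dose of a 5 mg/ml suspension in 85% distilled water, 14% propylene glycol, 1% Tween 80. Three rats per time point (5, 20, 60, 180, 720 min). Blood and brain were collected after sacrifice. Drug was recovered by solid phase extraction and quantified by HPLC-MS/MS.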

[5] = Tmax in Wistar rat brain at 10 mg/kg, ip administered as single dose by HPLC-MS/MS analysis; type: ADME, organism-based
Method in brief: (§2)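 Male Wistar rats (250–350 g) received a single i.p. dose of 10 mg/kg as a 5 mg/ml suspension in 85% water, 14% propylene glycol and 1% Tween 80. Three rats per time point were sacrificed at 5, 20, 60, 180 and 720 min for plasma and brain. Samples were cleaned up by solid-phase extraction and quantified by HPLC-MS/MS.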

[6] = Cmax in Wistar rat plasma at 10 mg/kg, ip administered as single dose measured at 5 to 720 mins post dose by HPLC-MS/MS analysis; type: ADME, organism-based; design: dose 10 mg/kg, route intraperitoneal; method in brief: as §1
[7] = Terminal elimination half-life in Wistar rat brain at 10 mg/kg, ip administered as single dose by HPLC-MS/MS analysis; type: ADME, organism-based; details: read-out: beta t1/2 (converted); method in brief: as §2
[8] = system: Rattus norvegicus; assay: Hyperlocomotor activity in Wistar rat assessed as total distance travelled at 10 mg/kg, ip after 60 mins; type: ADME, organism-based; details: in vivo, 1 h
[9] = Metabolic stability in mouse liver microsomes assessed as parent compound remaining at 10 uM after 60 mins by LC-MS analysis; type: ADME, microsome; details: read-out: Stability
Method in brief: (§3)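 The 60 min samples of the microsomal incubation (10 μM compound, human or mouse liver microsomes at 0.5 mg/mL, NADPH regenerating system, 37 °C) were analysed by LC-MS. Detection used SIM mode with dual ESI/APCI ionization, calibrated to the retention times and masses of the parent and its O-demethylated metabolites. Peak intensities were measured.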

[10] = system: HEK-293T; assay: Cytotoxicity against HEK293T cells assessed as reduction in cell viability up to 400 uM after 48 hrs by CellTiter-Glo assay; type: cell-based; details: human
Method in brief: (§4)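 HEK293T and HepG2 cells grown in high-glucose DMEM with non-essential amino acids, 10 mM HEPES, penicillin/streptomycin and 10% heat-inactivated FBS. Cells were harvested with trypsin and plated; compound was pin-transferred 3 h later. Incubation was 48 h, then CellTiter-Glo luminescence was read. Controls were DMSO (negative) and a cytotoxic aminoketone (positive). Quadruplicates, three independent runs, normalized to controls, nonlinear regression.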

[11] = system: Rattus norvegicus; assay: Toxicity in Wistar rat assessed as total distance traveled at 10 mg/kg, ip administered for 45 mins measured for 5 min by elevated plus maze method (reference value: 6.71 +/- 0.56 meter); type: organism-based; details: in vivo
[12] = system: Rattus norvegicus; assay: Toxicity in Wistar rat assessed as peripheral ring distance at 10 mg/kg, ip administered for 45 mins by cued water-maze method (reference value: 67.44 +/- 4.60%); type: organism-based; details: in vivo, 0.75 h
[13] = system: Mus musculus; assay: Neurotoxicity in Swiss Webster mouse assessed as induction of motor impairment at 60 mg/kg administered via oral gavage measured after 10 to 60 mins by rotarod method; type: toxicity, organism-based; details: in vivo
[14] = system: Rattus norvegicus; assay: Toxicity in Wistar rat assessed as grip strength by measuring peak force of pull necessary to overcome strength of animal's grip at 10 mg/kg, ip (reference value: 2.79 +/- 0.16 kg/kg); type: organism-based; details: in vivo
[15] = Terminal elimination half-life in Wistar rat plasma at 10 mg/kg, ip administered as single dose by HPLC-MS/MS analysis; type: ADME, organism-based; details: read-out: beta t1/2 (converted); method in brief: as §2
[16] = system: Rattus norvegicus; assay: Toxicity in Wistar rat assessed as closed arm entries at 10 mg/kg, ip administered for 45 mins measured for 5 min by elevated plus maze apparatus method (reference value: 3.63 +/- 0.42); type: organism-based; details: in vivo
[17] = Tmax in Wistar rat plasma at 10 mg/kg, ip administered as single dose by HPLC-MS/MS analysis; type: ADME, organism-based; method in brief: as §2
[18] = biological target: Voltage-gated inwardly rectifying potassium channel KCNH2 (Homo sapiens, UniProt Q12809); assay: Displacement of [3H]-dofetilide from human ERG expressed in HEK cell membranes at >10 uM after 60 to 90 mins by scintillation counting
[19] = system: HepG2; assay: Cytotoxicity against human HepG2 cells assessed as reduction in cell viability up to 400 uM after 48 hrs by CellTiter-Glo assay; type: cell-based; details: hepg2, 48 h; method in brief: as §4
[20] = system: Rattus norvegicus; assay: Toxicity in Wistar rat assessed as open arm entries at 10 mg/kg, ip administered for 45 mins measured for 5 min by elevated plus maze apparatus method (reference value: 23.07 +/- 5.47%); type: organism-based; details: in vivo
[21] = system: Brain; assay: AUC (0 to 12 hrs) in Wistar rat brain at 10 mg/kg, ip administered as single dose by HPLC-MS/MS analysis; type: ADME, organism-based; design: dose 10 mg/kg, time < 12 hr, route intraperitoneal; details: in vivo
[22] = system: Rattus norvegicus; assay: Toxicity in Wistar rat assessed as total distance traveled at 10 mg/kg, ip administered for 45 mins by cued water-maze method (reference value: 8.04 +/- 1.16 meter); type: organism-based; details: in vivo, 0.75 h
[23] = Ratio of brain AUC (0 to t) to plasma AUC (0 to t), Kp of the compound in Wistar rat at 10 mg/kg, ip administered as single dose by HPLC-MS/MS analysis; type: ADME, organism-based
[24] = Metabolic stability in human liver microsomes assessed as parent compound remaining at 10 uM after 60 mins by LC-MS analysis; type: ADME, microsome; details: read-out: Stability; method in brief: as §3
[25] = Drug metabolism in mouse liver microsomes assessed as CYP450 mediated-O-demethylated 7-hydroxy-2-[6-(trideuteriomethoxy)-3-pyridyl]-5H-pyrazolo[4,3-c]quinolin-3-one metabolite formation after 60 mins by LC-MS analysis; type: ADME; details: 1 h
Method in brief: (§5)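 The 60-min samples from the human or mouse liver microsome incubations (10 µM compound, 0.5 mg/mL protein, NADPH regenerating system, 37 °C, pH 7.4) were run on LC-MS in SIM mode with dual ESI/APCI ionization. The method was calibrated to each component's retention time and mass, and the peak intensities of the parent and O-demethylated metabolites were measured.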

[26] = Drug metabolism in human liver microsomes assessed as CYP450 mediated-O-demethylated 2-(6-hydroxypyridin-3-yl)-7-methoxy-2H-pyrazolo[4,3-c]quinolin-3(5H)-one metabolite formation after 60 mins by LC-MS analysis; type: ADME; details: 1 h; method in brief: as §5
[27] = Drug metabolism in mouse liver microsomes assessed as CYP450 mediated-O-demethylated 7-hydroxy-2-(6-hydroxypyridin-3-yl)-2H-pyrazolo[4,3-c]quinolin-3(5H)-one metabolite formation after 60 mins by LC-MS analysis; type: ADME; details: 1 h; method in brief: as §5
[28] = system: Mus musculus; assay: Neurotoxicity in Swiss Webster mouse assessed as induction of motor impairment at 40 mg/kg administered via oral gavage measured after 10 to 60 mins by rotarod method; type: toxicity, organism-based; details: in vivo
Method in brief: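 Female mice were given a single oral gavage dose of 40 mg/kg, either in 50% PBS/40% propylene glycol/10% DMSO or, for poorly soluble compounds, in 2% polyethylene glycol plus 2.5% hydroxymethyl cellulose. Rotarod performance was tested 10, 30 and 60 min after dosing, with diazepam 5 mg/kg as positive control.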

[29] = Drug metabolism in human liver microsomes assessed as CYP450 mediated-O-demethylated 7-hydroxy-2-(6-hydroxypyridin-3-yl)-2H-pyrazolo[4,3-c]quinolin-3(5H)-one metabolite formation after 60 mins by LC-MS analysis; type: ADME; details: 1 h; method in brief: as §5
[30] = Drug metabolism in human liver microsomes assessed as CYP450 mediated-O-demethylated 7-hydroxy-2-[6-(trideuteriomethoxy)-3-pyridyl]-5H-pyrazolo[4,3-c]quinolin-3-one metabolite formation after 60 mins by LC-MS analysis; type: ADME; details: 1 h; method in brief: as §5
[31] = Drug metabolism in mouse liver microsomes assessed as CYP450 mediated-O-demethylated 2-(6-hydroxypyridin-3-yl)-7-methoxy-2H-pyrazolo[4,3-c]quinolin-3(5H)-one metabolite formation after 60 mins by LC-MS analysis; type: ADME; details: 1 h; method in brief: as §5
[32] = Drug metabolism in mouse liver microsomes assessed as CYP450 mediated-O-demethylated 7-bromo-2-(4-hydroxyphenyl)-2H-pyrazolo[4,3-c]quinolin-3(5H)-one metabolite formation after 60 mins by LC-MS analysis; type: ADME; details: 1 h; method in brief: as §5
[33] = Drug metabolism in human liver microsomes assessed as CYP450 mediated-O-demethylated 7-bromo-2-(4-hydroxyphenyl)-2H-pyrazolo[4,3-c]quinolin-3(5H)-one metabolite formation after 60 mins by LC-MS analysis; type: ADME; details: 1 h; method in brief: as §5
[34] = Drug level in human liver microsomes treated with 8-Chloro-2-(3-methoxy-d3-phenyl)-2,5-dihydro-3H-pyrazolo[4,3-c]quinolin-3-one after 60 mins by LC-MS analysis; type: ADME; details: 1 h
[35] = Drug level in mouse liver microsomes treated with 8-Chloro-2-(3-methoxy-d3-phenyl)-2,5-dihydro-3H-pyrazolo[4,3-c]quinolin-3-one after 60 mins by LC-MS analysis; type: ADME; details: 1 h

Voltage-gated inwardly rectifying potassium channel KCNH2, sequence (Q12809 whole entry): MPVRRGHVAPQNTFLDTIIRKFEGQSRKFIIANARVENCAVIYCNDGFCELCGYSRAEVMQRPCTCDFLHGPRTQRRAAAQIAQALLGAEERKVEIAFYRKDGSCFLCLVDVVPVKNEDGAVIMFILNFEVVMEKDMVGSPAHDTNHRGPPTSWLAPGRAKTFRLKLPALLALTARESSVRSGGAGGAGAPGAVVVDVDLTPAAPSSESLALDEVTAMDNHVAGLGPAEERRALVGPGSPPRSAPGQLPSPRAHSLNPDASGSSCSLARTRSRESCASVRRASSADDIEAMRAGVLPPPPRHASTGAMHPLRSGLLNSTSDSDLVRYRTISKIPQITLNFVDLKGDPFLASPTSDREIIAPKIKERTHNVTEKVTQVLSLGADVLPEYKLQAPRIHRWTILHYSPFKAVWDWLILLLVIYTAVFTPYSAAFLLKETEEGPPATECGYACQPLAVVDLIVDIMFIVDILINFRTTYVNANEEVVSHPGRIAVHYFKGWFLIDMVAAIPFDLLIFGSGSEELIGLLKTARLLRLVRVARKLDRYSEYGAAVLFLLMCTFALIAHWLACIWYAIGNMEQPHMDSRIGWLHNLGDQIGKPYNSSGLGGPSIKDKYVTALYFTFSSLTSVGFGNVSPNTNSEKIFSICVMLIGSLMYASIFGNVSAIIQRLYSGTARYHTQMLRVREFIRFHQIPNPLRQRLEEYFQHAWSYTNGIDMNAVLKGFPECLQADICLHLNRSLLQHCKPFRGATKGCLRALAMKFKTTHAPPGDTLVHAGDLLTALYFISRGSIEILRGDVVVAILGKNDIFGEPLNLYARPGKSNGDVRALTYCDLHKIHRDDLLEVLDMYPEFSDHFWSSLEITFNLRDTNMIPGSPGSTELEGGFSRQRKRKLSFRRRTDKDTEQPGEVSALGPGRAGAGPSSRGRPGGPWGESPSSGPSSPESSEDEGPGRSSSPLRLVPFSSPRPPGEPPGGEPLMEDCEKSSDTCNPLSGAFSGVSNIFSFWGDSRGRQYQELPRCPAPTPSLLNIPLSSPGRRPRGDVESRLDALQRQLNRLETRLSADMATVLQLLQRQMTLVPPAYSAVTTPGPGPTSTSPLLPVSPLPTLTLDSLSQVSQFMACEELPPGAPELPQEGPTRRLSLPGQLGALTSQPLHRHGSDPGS

Structure (SMILES): [2H]C([2H])([2H])Oc1ccccc1-n1nc2c3cc(Cl)ccc3[nH]cc-2c1=O
- t1/2 [1]: 16.6 h
- Activity [2]: 0.22 meter/s
- AUC(0-t) at 12 h [3]: 1800 ng·h/mL
- Cmax [4]: 65.6 ng/g
- Tmax [5]: 0.78 h
- Cmax [6]: 434 ng/mL
- half-life [7]: 5.54 h
- Activity [8]: Non-Toxic
- remaining at 1 h, 10 µM [9]: 94.9%
- Activity [10]: Non-Toxic
- Activity [11]: 6.14 m
- Activity [12]: 69.34%
- Activity [13]: Non-Toxic
- Activity [14]: 2.66 kg/kg
- half-life [15]: 3.66 h
- Activity [16]: 3.5
- Tmax [17]: 0.78 h
- inhibition (INH) [18]: Not Active
- Activity [19]: Non-Toxic
- Activity [20]: 20.6%
- AUC [21]: 269.03 ng·h/g
- Activity [22]: 9.93 m
- Kp [23]: 0.15
- remaining at 1 h, 10 µM [24]: 94.8%

Structure (SMILES): [2H]C([2H])([2H])Oc1ccc(-n2nc3c4ccc(OC)cc4[nH]cc-3c2=O)cn1
- Drug metabolism [25]: Metabolite_Detected
- Drug metabolism [26]: Metabolite_Detected
- remaining at 1 h, 10 µM [9]: 92.4%
- Drug metabolism [27]: Metabolite_Detected
- Activity [28]: Non-Toxic
- inhibition (INH) [18]: Not Active
- Drug metabolism [29]: Metabolite_Detected
- Drug metabolism [30]: Metabolite_Detected
- remaining at 1 h, 10 µM [24]: 92.6%
- Drug metabolism [31]: Metabolite_Detected

Structure (SMILES): [2H]C([2H])([2H])Oc1ccc(-n2nc3c4ccc(Br)cc4[nH]cc-3c2=O)cc1
- Drug metabolism [32]: Metabolite_Detected
- t1/2 [1]: 2.3 h
- remaining at 1 h, 10 µM [9]: 73.8%
- Activity [10]: Non-Toxic
- Activity [28]: Non-Toxic
- inhibition (INH) [18]: Not Active
- Activity [19]: Non-Toxic
- Drug metabolism [33]: Metabolite_Detected
- remaining at 1 h, 10 µM [24]: 81.5%

Structure (SMILES): O=c1c2c[nH]c3ccc(Cl)cc3c-2nn1-c1cccc(O)c1
- Drug metabolism [34]: Metabolite_Detected
- Drug metabolism [35]: Metabolite_Detected
